Here are results for 2 compounds from ChEMBL document CHEMBL4428128, “Design, synthesis, crystal structure, biological evaluation and molecular docking studies of carbazole-arylpiperazine derivatives” (Bioorg Med Chem, 2016).

The structures appear in SMILES notation.

In assay [1] the target is T1, Alpha-1B adrenergic receptor (Rattus norvegicus, UniProt P15823).
T1 sequence (P15823 whole entry): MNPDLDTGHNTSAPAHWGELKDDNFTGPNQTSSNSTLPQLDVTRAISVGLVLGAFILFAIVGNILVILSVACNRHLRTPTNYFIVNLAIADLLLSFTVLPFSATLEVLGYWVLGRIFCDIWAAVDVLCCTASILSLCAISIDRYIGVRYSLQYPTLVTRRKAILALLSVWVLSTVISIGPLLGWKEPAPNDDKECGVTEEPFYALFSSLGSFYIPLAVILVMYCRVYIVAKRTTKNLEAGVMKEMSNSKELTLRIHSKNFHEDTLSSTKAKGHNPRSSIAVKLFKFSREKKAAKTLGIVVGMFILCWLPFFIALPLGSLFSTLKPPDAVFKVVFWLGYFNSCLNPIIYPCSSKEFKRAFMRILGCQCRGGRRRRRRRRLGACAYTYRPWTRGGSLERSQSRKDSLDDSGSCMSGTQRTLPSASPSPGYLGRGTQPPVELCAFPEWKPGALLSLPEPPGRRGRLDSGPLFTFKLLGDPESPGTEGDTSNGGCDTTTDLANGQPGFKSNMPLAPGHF
Nature of the assay: Antagonistic activity at alpha1B adrenoceptor in Sprague-Dawley rat spleen assessed as inhibition of noradrenaline-induced contractions after 0.5 hrs in presence of alpha2/beta adrenoceptor blocker yohimbine, propranolol by Schild plot analysis. To be noted: read-out: pA2 (converted). In kind it is tissue-based.

Assay [2] has as its target T2, Alpha-1A adrenergic receptor (Rattus norvegicus, UniProt P43140).
T2 sequence (P43140 whole entry): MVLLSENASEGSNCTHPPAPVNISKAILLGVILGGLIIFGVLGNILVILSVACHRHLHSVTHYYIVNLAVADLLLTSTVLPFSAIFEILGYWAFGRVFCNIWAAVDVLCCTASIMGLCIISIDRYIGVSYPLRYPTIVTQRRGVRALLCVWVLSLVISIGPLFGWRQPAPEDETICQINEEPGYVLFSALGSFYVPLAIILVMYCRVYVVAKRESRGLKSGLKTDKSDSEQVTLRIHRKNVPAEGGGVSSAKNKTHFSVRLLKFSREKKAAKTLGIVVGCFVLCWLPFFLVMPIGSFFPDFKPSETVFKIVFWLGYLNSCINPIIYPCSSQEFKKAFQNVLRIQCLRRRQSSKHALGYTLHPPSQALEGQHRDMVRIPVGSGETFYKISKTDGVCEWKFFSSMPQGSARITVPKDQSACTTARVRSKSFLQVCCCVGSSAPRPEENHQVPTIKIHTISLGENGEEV
Nature of the assay: Antagonistic activity at alpha1A adrenoceptor in Sprague-Dawley rat vas deferens assessed as inhibition of noradrenaline-induced contractions after 0.5 hrs in presence of alpha2/beta adrenoceptor blocker yohimbine, propranolol by Schild plot analysis. To be noted: read-out: pA2 (converted).

Assay [3] is filed under the species Rattus norvegicus. Briefly: Selectivity ratio of antilog of change in pA2 for alpha1D adrenoceptor in Sprague-Dawley rat thoracic aorta to antilog of change in pA2 for alpha1B adrenoceptor in Sprague-Dawley rat spleen.
The species named for assay [4] is Rattus norvegicus. Briefly: Selectivity ratio of antilog of change in pA2 for alpha1A adrenoceptor in Sprague-Dawley rat vas deferens to antilog of change in pA2 for alpha1B adrenoceptor in Sprague-Dawley rat spleen.
Assay [5] addresses T3, Alpha-1D adrenergic receptor (Rattus norvegicus, UniProt P23944).
T3 sequence (P23944 whole entry): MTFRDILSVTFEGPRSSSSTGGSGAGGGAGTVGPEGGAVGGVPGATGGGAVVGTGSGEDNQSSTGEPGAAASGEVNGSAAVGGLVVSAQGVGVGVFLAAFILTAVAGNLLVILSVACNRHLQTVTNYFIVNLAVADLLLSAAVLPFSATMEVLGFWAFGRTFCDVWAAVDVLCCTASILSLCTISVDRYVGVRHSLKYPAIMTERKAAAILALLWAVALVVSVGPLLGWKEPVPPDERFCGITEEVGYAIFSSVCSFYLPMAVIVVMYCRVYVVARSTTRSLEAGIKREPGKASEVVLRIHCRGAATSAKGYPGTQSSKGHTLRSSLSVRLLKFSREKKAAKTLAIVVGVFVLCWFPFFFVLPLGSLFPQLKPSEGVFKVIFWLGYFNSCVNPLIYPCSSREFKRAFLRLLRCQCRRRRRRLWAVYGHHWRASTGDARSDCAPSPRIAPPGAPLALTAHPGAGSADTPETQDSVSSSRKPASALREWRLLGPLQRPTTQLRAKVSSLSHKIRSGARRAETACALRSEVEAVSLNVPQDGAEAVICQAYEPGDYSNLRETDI
Briefly: Antagonistic activity at alpha1D adrenoceptor in Sprague-Dawley rat thoracic aorta assessed as inhibition of noradrenaline-induced contractions after 0.5 hrs in presence of alpha2/beta adrenoceptor blocker yohimbine, propranolol by Schild plot analysis. The conditions noted are these: read-out: pA2 (converted). In outline:
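Isolated tissue rings (aorta rings about 4 mm) held in Krebs–Henseleit buffer (pH 7.4, 37 °C, O2/CO2 19:1), equilibrated 1.5 h under optimal tension, primed three times with noradrenaline, then washed. Antagonist preincubated 0.5 h. Noradrenaline concentration–response curves run 1 h apart, without and with antagonist, in continuous yohimbine and propranolol. Responses expressed as % of pre-incubation NA Emax.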

The species entered for assay [6] is Rattus norvegicus. Nature of the assay: Selectivity ratio of antilog of change in pA2 for alpha1D adrenoceptor in Sprague-Dawley rat thoracic aorta to antilog of change in pA2 for alpha1A adrenoceptor in Sprague-Dawley rat vas deferens.

`COc1ccc(OC)c(N2CCN(CC(O)COc3cccc4[nH]c5ccccc5c34)CC2)c1` (configuration not stated): the Kb is 74.1 nM in assay [1], 437 nM in assay [2] and 141 nM in assay [5]. In addition, the Selectivity ratio in the assay listed under Rattus norvegicus [3] came to 0.5; in the assay filed under Rattus norvegicus [4], 0.2; in the assay listed under Rattus norvegicus [6] it was 3.1.
As for `COc1ccc(N2CCN(CC(O)COc3cccc4[nH]c5ccccc5c34)CC2)cc1` (configuration not stated), the Kb in assay [1] is 6920 nM; in assay [2] it was 1860 nM; in assay [5], 87.1 nM. Besides, the Selectivity ratio in the assay filed under Rattus norvegicus [3] came to 79.4; in the assay listed under Rattus norvegicus [4], 3.7; in the assay listed under Rattus norvegicus [6], 21.4.
